Measurements: ChEMBL document CHEMBL3351600, “Sulfur, selenium and tellurium pseudopeptides: synthesis and biological evaluation” (Bioorg Med Chem, 2014)
Activity calls are given as the source filed them. The rule behind the calls is not given here.

Key:
[1] = Lipophilicity, log K of the compound by HPLC analysis
[2] = system: Klebsiella pneumoniae; assay: Antimicrobial activity against Klebsiella pneumoniae assessed as inhibition at 20 ug/6 mm disk after 1 to 2 days by agar diffusion assay; type: functional
Summary of the method: (§1)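 Standard agar diffusion: 6-mm paper disks loaded with 20 µg of compound were placed on inoculated plates. Inhibition-zone diameter (mm) was read after 1 and 2 days of growth.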

[3] = system: A-431; assay: Reduction in ROS in human A431 cells assessed as decrease in hydrogen peroxide level at 0.1 to 10 ng/ml after 1 hr by DCHFA assay; type: functional, cell-based
Summary of the method: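 A-431 cells were seeded at 10^5 per well and exposed to a range of compound concentrations for 1 h. They were then loaded with DCHFA probe for 30 min in the dark. Fluorescence was read immediately at ex/em 485/528 nm and expressed as arbitrary units per 10^5 cells.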

[4] = Cytotoxicity against human fibroblasts assessed as cell viability after 24 hrs incubation by MTT assay; type: cell-based; conditions: Fibroblast
Summary of the method: (§2)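 Cell lines came from DSMZ; primary human fibroblasts served as non-cancer controls. Cells were grown in medium with 10% FCS, seeded at 50,000 cells/ml, and grown 2 days at 37 °C, 10% CO2. Serial dilutions were then added for 24 h. MTT (final 0.5 mg/ml) was added for 2 h. Formazan was pelleted, PBS-washed, dissolved in isopropanol/0.4% HCl and read at 590 nm. Two parallel experiments were run. IC50 was taken as the concentration giving 50% of untreated-control absorbance.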

[5] = system: PtK2; assay: Induction of morphological changes in Potorous tridactylus PtK2 cells assessed as loss of typical shape after 24 hrs by immunofluorescence microscopy; type: functional, cell-based
Summary of the method: (§3)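 PtK2 cells were grown on coverslips and treated at semi-confluence for 24 h. Fixation was either 3.7% paraformaldehyde followed by 0.1% Triton X-100 for 5 min, or ice-cold methanol/acetone (50:50) for 10 min. ER was stained with anti-GRP94 and tubulin with anti-α-tubulin (primary and Alexa 488 secondary antibodies, 45 min each). Actin was stained with phalloidin-Alexa 594 for 45 min and nuclei with DAPI. Imaging was by fluorescence microscopy.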

[6] = system: MCF7; assay: Cell cycle arrest in human MCF7 cells assessed as accumulation at S phase […] by propidium iodide staining-based flow cytometric analysis; type: functional
[7] = system: Pseudomonas aeruginosa; assay: Antimicrobial activity against Pseudomonas aeruginosa assessed as inhibition at 20 ug/6 mm disk after 1 to 2 days by agar diffusion assay; type: functional; summary of the method: as §1
[8] = system: Mycolicibacterium phlei; assay: Antimicrobial activity against Mycobacterium phlei assessed as inhibition at 20 ug/6 mm disk after 1 to 2 days by agar diffusion assay; type: functional; summary of the method: as §1
[9] = system: MCF7; assay: Cytotoxicity against human MCF7 cells assessed as cell viability after 24 hrs incubation by MTT assay; type: functional, cell-based; conditions: MCF7, 24 h; summary of the method: as §2
[10] = system: Staphylococcus aureus; assay: Antimicrobial activity against Staphylococcus aureus assessed as inhibition at 20 ug/6 mm disk after 1 to 2 days by agar diffusion assay; type: functional; summary of the method: as §1
[11] = system: PtK2; assay: Induction of morphological changes in Potorous tridactylus PtK2 cells assessed as lysis of ER and disappearance of actin stress fiber after 24 hrs by immunofluorescence microscopy; type: functional, cell-based; summary of the method: as §3
[12] = system: MCF7; assay: Cell cycle arrest in human MCF7 cells assessed as accumulation at G0/G1 phase after 30 mins by propidium iodide staining-based flow cytometric analysis; type: functional
Summary of the method: (§4)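 MCF-7 cells (10^6) were treated with compounds for 24 h alongside a methanol vehicle control. They were fixed in cold 70% methanol at 4 °C for one day, washed in PBS and permeabilised with 0.1% saponin in PBS. They were then stained with propidium iodide plus RNase (1 mg/ml) for 30 min, and DNA-content distribution was read by FACScan flow cytometry.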

[13] = system: MCF7; assay: Cell cycle arrest in human MCF7 cells assessed as accumulation at G2/M phase after 30 mins by propidium iodide staining-based flow cytometric analysis; type: functional; summary of the method: as §4
[14] = Octanol-water partition coefficient, log P of the compound by HPLC analysis; type: physicochemical
Summary of the method: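 Lipophilicity was measured by reversed-phase HPLC on a Nucleosil C18 column with isocratic water/methanol (3:1) at 0.5 ml/min and UV detection at 230 and 245 nm. Dead time was set with thiourea (t0 0.728 min). Retention factor was k = (tR − t0)/t0, and log P came from a calibration against at least six reference compounds.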

[15] = system: A-431; assay: Cytotoxicity against human A431 cells assessed as cell viability after 24 hrs incubation by MTT assay; type: functional, cell-based; conditions: A-431, 24 h; summary of the method: as §2
[16] = system: Micrococcus luteus; assay: Antimicrobial activity against Micrococcus luteus assessed as inhibition at 20 ug/6 mm disk after 1 to 2 days by agar diffusion assay; type: functional; summary of the method: as §1
[17] = system: Escherichia coli; assay: Antimicrobial activity against Escherichia coli tolC assessed as inhibition at 20 ug/6 mm disk after 1 to 2 days by agar diffusion assay; type: functional; summary of the method: as §1
[18] = system: Saccharomyces cerevisiae; assay: Antimicrobial activity against Saccharomyces cerevisiae assessed as inhibition at 20 ug/6 mm disk after 1 to 2 days by agar diffusion assay; type: functional; summary of the method: as §1
[19] = system: Aspergillus niger; assay: Antimicrobial activity against Aspergillus niger assessed as inhibition at 20 ug/6 mm disk after 1 to 2 days by agar diffusion assay; type: functional; summary of the method: as §1
[20] = system: Candida albicans; assay: Antimicrobial activity against Candida albicans assessed as inhibition at 20 ug/6 mm disk after 1 to 2 days by agar diffusion assay; type: functional; summary of the method: as §1
[21] = system: A-431; assay: Reduction in ROS in human A431 cells assessed as decrease in hydrogen peroxide level at 1 to 100 ng/ml after 1 hr by DCHFA assay; type: functional, cell-based
Summary of the method: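 A-431 cells (10^5 per well) were treated with a range of compound concentrations for 1 h. They were then loaded with DCHFA probe for 30 min in the dark. Fluorescence (ex 485/em 528 nm) was read immediately and expressed as arbitrary units per 10^5 cells.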

SMILES	log K [1]	diameter of the inhibition zone (DIZ) [2]	IC50 [4]	diameter of the inhibition zone (DIZ) [7]	diameter of the inhibition zone (DIZ) [8]	IC50 [9]	diameter of the inhibition zone (DIZ) [10]	Retention_time	logP [14]	IC50 [15]	diameter of the inhibition zone (DIZ) [16]	diameter of the inhibition zone (DIZ) [17]	diameter of the inhibition zone (DIZ) [18]	diameter of the inhibition zone (DIZ) [19]	diameter of the inhibition zone (DIZ) [20]	Activity [21]	other results
CC(C)(C)OC(=O)NCC(=O)OCC(=O)NCCC[Te]c1ccccc1	0.32	15 mm	19 µM	0 mm	14 mm	0.3 µM	16 mm	2.247 min	3.83	10 µM	7 mm	12 mm	0 mm	0 mm	0 mm		Activity [3]: Dose-dependent effect; Activity [5]: Active; Activity [6]: 4.61%; Activity [11]: Active; Activity [12]: 91.61%; Activity [13]: 3.78%
COc1ccc(N(CC(=O)NCCC[Se]c2ccccc2)C(=O)c2ccccc2)cc1	-0.03	0 mm	≥ 100 µM	0 mm	0 mm	≥ 100 µM	0 mm	1.412 min	3.1	≥ 100 µM	0 mm	0 mm	0 mm	18 mm	0 mm	inactive	
COc1ccc(N(CC(=O)NCCCSc2ccccc2)C(=O)C#Cc2ccccc2)cc1	0.12	0 mm	≥ 100 µM	0 mm	0 mm	≥ 100 µM	0 mm	1.698 min	3.4	≥ 100 µM	0 mm	0 mm	0 mm	0 mm	0 mm	inactive	
